Shown are actives, neighbours in structure and some others; about 2.8% of the full set was active somewhere.
NR3A LBD binder – binders of NR3A ligand-binding domain, primary screen, biophysical, differential scanning fluorimetry, uHTS | Tm shift relative to glycine control, % at 25 µM | NR3A LBD differential scanning fluorimetry, Tm shift; 0% = protein alone, 100% = glycine-bound protein | AID 1259313, 2017 | 340,000 compounds, 2.5% hits;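 active = melting temperature shift of at least 10% of the positive control shift, at one fixed dose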
T cell HTS – modulators of CD8 T cell-vesicle binding, primary screen, mouse 2C CD8+ T cells, flow cytometry; response (vesicle binding), % at 7 µM; 330,000 compounds, 0.068% hits; AID 2052, 2009; 2C CD8+ T cell-vesicle binding; active compounds read low;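 active = response, share of CD8 T cells binding vesicles, and their 90th percentile fluorescence all below set limits, cut at about 80% in these data, passing the limit was not always enough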;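 also: values below 100% mean blocked vesicle binding to the CD8+ T cells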
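System: murine 2C transgenic CD8+ T lymphocytes; also added: QL9-loaded Drosophila micro-vesicles; times: binding 1.5 h at 37 °C; measured by: flow cytometry, PE anti-B7-1 (FL2) versus Alexa647 anti-CD8 (FL8), PFA-fixed; control set: Peptide-free naked vesicles (low) and QL9 vesicles with 0.7% DMSO vehicle (high)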
GASC-1 inh – inhibitors of GASC-1 histone demethylase, primary screen, biochemical, fluorescence, DELFIA europium. GST-JMJD2C(1-420) H3K9me3 demethylation. Lysine-specific demethylase 4C (Homo sapiens), Q9H3R0. AID 2099, 2009. inhibition, % at 2.35 µM. 330,000 compounds, 0.069% hits;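 active = more than half of a compound's replicate wells show inhibition beyond 50%, single wells judged on their own value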;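 also: signal counts dimethyl H3K9 product captured on neutravidin plate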
Target sequence (Q9H3R0 1-420 limits assumed): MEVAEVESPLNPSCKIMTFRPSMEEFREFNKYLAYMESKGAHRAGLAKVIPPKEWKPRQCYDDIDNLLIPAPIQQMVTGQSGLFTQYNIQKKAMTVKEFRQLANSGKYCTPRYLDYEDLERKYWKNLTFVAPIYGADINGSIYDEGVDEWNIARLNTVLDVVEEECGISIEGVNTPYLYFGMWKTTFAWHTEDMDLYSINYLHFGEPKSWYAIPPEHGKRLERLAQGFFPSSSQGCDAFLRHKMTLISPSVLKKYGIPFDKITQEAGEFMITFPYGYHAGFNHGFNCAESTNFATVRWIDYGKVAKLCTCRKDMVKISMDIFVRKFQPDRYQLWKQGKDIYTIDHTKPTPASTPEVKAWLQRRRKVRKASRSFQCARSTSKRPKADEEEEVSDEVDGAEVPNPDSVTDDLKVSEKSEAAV
Rtt109 Vps75 – inhibitors of C. albicans Rtt109/Vps75 HAT, primary screen, biochemical, ThioGlo CoA-SH fluorescence, plate reader; purified Rtt109/Vps75, 4 h; inhibition, % at 34.9 µM; 330,000 compounds, 0.16% hits; Histone acetyltransferase RTT109 (Candida albicans (strain SC5314 / ATCC MYA-2876)), …;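 active = inhibition of at least 50% in every replicate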
Each line names hits and unclear results; the compound was inactive in the other large screens.

O=C(O)c1ccc(N=Nc2c(O)ccc3ncccc23)cc1	NR3A LBD binder 12
CCCc1cc(=O)oc2c(C)c(OS(C)(=O)=O)ccc12	NR3A LBD binder 16
COc1ccc([N+](=O)[O-])cc1NS(=O)(=O)c1cc(C(=O)NCc2cccnc2)ccc1Cl	none
Cc1ccc(Nc2nc3ccccc3o2)cc1F	NR3A LBD binder 12
COc1ccc(NC(=O)Nc2ccccc2OC)cc1	none
O=C(Nc1ccc(N2C(=O)C3CCCCC3C2=O)cc1Cl)c1cccs1 (stereo unspecified)	NR3A LBD binder 18
Cn1cc(C(=O)Nc2ccc(F)c(Cl)c2)cn1	none
Cc1cccc(S(=O)(=O)c2c(N)n(-c3ccccc3)c3nc4ccccc4nc23)c1	NR3A LBD binder 12
CCCCNC(=S)Nc1ccc(SC(F)F)cc1	none
CC(C)C(=O)Nc1nnc(SCC(=O)Nc2ccc3c(c2)OCO3)s1	NR3A LBD binder 36
CC(C)(OC(=O)c1ccc(F)cc1)c1cc2ccccc2c(=O)o1	none
CCCC1S/C(=N/N=C/c2ccc(OC)cc2)N(Cc2ccccc2)C1=O (stereo unspecified)	NR3A LBD binder 10
O=C(Nc1ccccc1)Nc1ccc2c(c1)CCC2	NR3A LBD binder 11
S=C(NCc1ccc2c(c1)OCO2)Nc1ccc(-c2nc3ccccc3[nH]2)cc1	NR3A LBD binder 26.4
COc1cc(NC(=O)Cn2nc(C(F)(F)F)c(Br)c2C)cc([N+](=O)[O-])c1	NR3A LBD binder 21
CCN(C(=O)COC(=O)/C=C/c1ccc2c(c1)OCO2)c1c(N)n(Cc2ccccc2)c(=O)[nH]c1=O	none (no result: T cell HTS, GASC-1 inh)
CC1(C)CCN2CCC(C)(C)c3c(O)ccc1c32	none
NC(=O)c1ccsc1NC(=O)c1ccc(S(=O)(=O)N2CCCc3ccccc32)cc1	NR3A LBD binder 16
O=C(/C=C/c1ccccc1)NC(=O)c1ccccc1O	none
CC(C)=CCc1cc2c(=O)c3c(O)c4c(cc3oc2c(O)c1O)OC(C)C4(C)C (stereo unspecified)	none (no result: NR3A LBD binder, Rtt109 Vps75)
CN(C)c1nc2c(c(=O)[nH]c(=O)n2C)n1CCOc1ccccc1	none
O=C(N/N=C/c1ccc(O)cc1O)c1ccc(NC(=O)C2CCCCC2)cc1	NR3A LBD binder 23.4
O=C(/C=C/c1cccc([N+](=O)[O-])c1)OC1CCCCC1=O (stereo unspecified)	NR3A LBD binder 12
CCOC(=O)C1(CC2CCCCO2)CCN(C(=O)Nc2ccc(SC)cc2)CC1 (stereo unspecified)	none
Cc1cc(Cl)ccc1NC(=S)N1CCOCC1	none
Cc1ccc(Oc2cc(NN3CCCCC3)c([N+](=O)[O-])cc2[N+](=O)[O-])c(Cl)c1	none
O=C(Cn1nnc2ccccc2c1=O)NCCc1ccccc1	NR3A LBD binder 18
CCCc1cc(=O)oc2c(C)c(OC3CCCCC3=O)ccc12 (stereo unspecified)	none (no result: T cell HTS)
COc1ccccc1OCC(=O)N(Cc1nnc(-c2ccccc2Cl)o1)C1CC1	none
[N-]=[N+]=NC[C@H](Cc1ccccc1)N1CCN(Cc2ccccc2)CCC1=O	none
O=C(CN1C(=O)C(=O)N(CCC2=CCCCC2)C1=O)Nc1ccc(F)cc1F	none

Assay outcomes as filed in PubChem.
